From PubChem BioAssay
Rows were chosen to be rich in hits. Some 1.4% of all compounds tested hit in one or more screens of this group.
DYRK1A inh: inhibitors of rat Dyrk1A kinase; Q63470; ADP-Glo luminescence, NFATc1 peptide; inhibition, % at 12.5 µM; 310,000 compounds, 0.43% hits; in the data active = inhibition above about 50%;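 also: plate controls were vehicle with enzyme for no effect and no enzyme for full effect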
CDK5 inh: CDK5/p35 (human) kinase inhibition; Q00535+Q15078; Recombinant CDK5/p35, ADP-Glo luminescence, 60 min; inhibition, % at 10 µM; 330,000 compounds, 0.01% hits; AID 488839;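 active = highest replicate inhibition of at least 50% and at least 75% of replicates reaching 50%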;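 also: plate controls were DMSO neutral control for no effect and GW8510 at 10 µM for full effect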
CAL PDZ FP-1: blocks peptide binding to the human CAL PDZ domain | purified CAL PDZ, TMR-peptide fluorescence polarization, 1 h | inhibition, % at 24.9 µM | 300,000 compounds, 0.92% hits | Q9HD26;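 active = mean inhibition of at least 30% with at least half of replicates also reaching 30%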;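 also: 0% = DMSO neutral control and 100% = excess unlabeled competitor peptide PRC23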
CAL PDZ FP-2: human CAL PDZ-peptide interaction inhibition; Q9HD26; purified CAL PDZ, TMR-peptide fluorescence polarization, 1 h; AID 504414; 330,000 compounds, 0.02% hits; inhibition, % at 20 µM;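 active = highest replicate inhibition of at least 40%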;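 also: plate controls were DMSO neutral control wells for no effect and unlabeled competitor peptide control wells for full effect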
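material = purified tagged CAL PDZ domain construct (CerCALP) | buffer or medium = sodium phosphate/NaCl buffer pH 7.4 with TCEP, IgG, Thesit | reagent = TMR-labelled reporter peptide T*-PRC34 bound in PDZ groove | incubation = 1 h room-temperature incubation prior to read | measured by = fluorescence polarization (mP) | evaluation = percent inhibition from loss of millipolarization | control set = unlabelled peptide and DMSO controls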
PvdQ acylase: P. aeruginosa PvdQ acylase inhibition. purified PvdQ acylase, fluorescence plate reader. AID 488965. 340,000 compounds, 0.063% hits. inhibition, % at 10 µM; in the data active = inhibition above about 30%, passing the limit was not always enough;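 also: 0% = vehicle neutral wells and 100% = reference inhibitor wells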
Tb MetRS inh: Trypanosoma brucei MetRS inhibition | purified T. brucei MetRS, ATP depletion, Kinase-Glo luminescence | 360,000 compounds, 0.4% hits | inhibition, % at 11.9 µM;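 active = inhibition above a per-plate cutoff of the control wells' mean inhibition plus 3 SD, cut at about 5.5% in these data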;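 also: 0% = DMSO wells median and 100% = median of wells with control inhibitor compound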
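Measured by: Kinase-Glo luciferase luminescence reporting remaining unconsumed ATP. Material: purified T. brucei MetRS enzyme. Doses: 11.9 µM compound single dose, 0.9% DMSO. Medium: HEPES buffer containing pyrophosphatase, BSA, spermine, DTT. Times: 15 min preincubation, 2 h reaction, all 25 °C. Reagent: methionine, ATP and bulk E. coli tRNA.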
* hit, by the source's call.

O=C(Nc1ccc(F)cc1)C(c1ccnc2ccccc12)N1CCN(CC(=O)N2CCCC2)CC1 (stereo unspecified) was read as Tb MetRS inh -1.
COc1ccc(S(=O)(=O)/N=C2\C=C(Nc3ccc(O)cc3)C(=O)c3ccccc32)cc1 was read as DYRK1A inh 32, CDK5 inh 5, CAL PDZ FP-1 -3, CAL PDZ FP-2 -3, PvdQ acylase 0 and Tb MetRS inh 2.
`CCc1ccc(Oc2ncnc(N)c2[N+](=O)[O-])cc1` gave DYRK1A inh 4, CDK5 inh 0, CAL PDZ FP-1 67*, CAL PDZ FP-2 -2, PvdQ acylase -5 and Tb MetRS inh 0.
For CC(=O)Nc1sc(NC(=O)c2ccc(C)cc2)nc1-c1cccs1 the results were DYRK1A inh -1, CDK5 inh -1, CAL PDZ FP-1 73*, PvdQ acylase -17 and Tb MetRS inh -1.
Screening Cc1nnsc1C(=O)NC1CCCc2c1cnn2-c1ccc(C(C)(C)C)cc1 (stereo unspecified) returned DYRK1A inh -4, CDK5 inh -2, CAL PDZ FP-1 60*, CAL PDZ FP-2 -1, PvdQ acylase -19 and Tb MetRS inh 0.
For Cc1ccnc(NC(=O)c2ccc(COc3c(F)c(F)cc(F)c3F)o2)c1 the results were DYRK1A inh 13, CDK5 inh 0, CAL PDZ FP-2 -1, PvdQ acylase 1 and Tb MetRS inh 1.
CCCCC(=O)N(C)c1c(C)nc2ccc(C(=O)Nc3cccc(NS(C)(=O)=O)c3)cn12 was read as Tb MetRS inh 0.
For CC(C)CC(C)NNC(=O)c1cc2ccccc2[nH]1 (stereo unspecified) the results were DYRK1A inh 5, CDK5 inh -2, CAL PDZ FP-1 4, PvdQ acylase 3 and Tb MetRS inh 0.
Screening CN(C)c1cccc(C(=O)NC2CCCc3ccccc32)c1 (stereo unspecified) returned DYRK1A inh 4, CDK5 inh 0, CAL PDZ FP-1 59*, CAL PDZ FP-2 -1, PvdQ acylase -11 and Tb MetRS inh 0.
For Cc1cc(OCC(=O)Nc2nnc(C3CC3)s2)ccc1C(C)C the results were DYRK1A inh -6, CDK5 inh 0, CAL PDZ FP-1 45*, CAL PDZ FP-2 0, PvdQ acylase -16 and Tb MetRS inh 0.
`O=C(CSc1nc2ccccc2[nH]1)NCc1ccco1` gave DYRK1A inh 3, CDK5 inh -2, CAL PDZ FP-1 -1, CAL PDZ FP-2 -3, PvdQ acylase 18 and Tb MetRS inh -1.
For O=C(OCC(=O)N1CCN(C(=O)c2ccco2)CC1)c1cc(S(=O)(=O)Nc2ccc(Cl)cc2)ccc1O the results were CDK5 inh 0, CAL PDZ FP-1 53*, CAL PDZ FP-2 -2, PvdQ acylase -9 and Tb MetRS inh 0.
Screening COc1ccc(OCC(=O)N(C)Cc2ccccc2)cc1 returned DYRK1A inh 1, CDK5 inh -1, CAL PDZ FP-1 -2, CAL PDZ FP-2 0, PvdQ acylase -4 and Tb MetRS inh 0.
`COc1cc(C2C=C(c3cccs3)Nc3ncnn32)cc(OC)c1OC` (stereo unspecified) gave DYRK1A inh 6, CDK5 inh 1, CAL PDZ FP-1 33*, CAL PDZ FP-2 1, PvdQ acylase -1 and Tb MetRS inh 0.
For CCn1c(SCC(=O)Nc2cc(C)on2)nnc1-c1ccc(C)cc1 the results were DYRK1A inh 1, CDK5 inh 0, CAL PDZ FP-1 -8, CAL PDZ FP-2 -2, PvdQ acylase -7 and Tb MetRS inh 0.
For Cc1ccc2c(c1)C(=O)CCN2 the results were DYRK1A inh -2, CDK5 inh 1, CAL PDZ FP-1 0, CAL PDZ FP-2 0, PvdQ acylase 8 and Tb MetRS inh -1.
`Cc1noc(C)c1COc1ccccc1C(=O)N1CCN(S(=O)(=O)c2ccc(C(C)C)cc2)CC1` gave Tb MetRS inh 0.
Screening CC(C)(C)NC(=O)C[C@H]1C[C@H](C(=O)N2CCCCC2)[C@@]2(C)c3[nH]c4cc(-c5ccco5)ccc4c3CCN2C1=O returned DYRK1A inh 6, CDK5 inh -1, CAL PDZ FP-1 65*, CAL PDZ FP-2 0, PvdQ acylase -18 and Tb MetRS inh 0.
For COc1ccc(-c2nnn(CC(=O)N(CCN3CCOCC3)C(C(=O)NC3CCCC3)c3ccco3)n2)cc1 (stereo unspecified) the results were DYRK1A inh -3, CDK5 inh 0, CAL PDZ FP-1 53*, CAL PDZ FP-2 -1, PvdQ acylase -11 and Tb MetRS inh 0.
